In test [1] the target is T1, Estrogen receptor (Rattus norvegicus) (UniProt P06211+Q62986). Briefly: In vivo anti-uterotrophic effect in 0.2 ug estradiol benzoate stimulated immature rats at 12.5 ug. The class given is functional, organism-based. The method, boiled down:
(§1)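 Immature female Sprague-Dawley rats got daily subcutaneous injections of compound in 0.1 mL peanut oil for 3 days and were killed on day 4. Read-out was uterine weight (mg).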

Test [2] has as its target T1, Estrogen receptor (Rattus norvegicus). Put plainly: In vivo anti-uterotrophic effect in 0.2 ug estradiol benzoate stimulated immature rats at 50 ug. The class given is functional, organism-based. The method, boiled down: as §1
Test [3] shares this target. Briefly: In vivo anti-uterotrophic effect in 0.2 ug estradiol benzoate stimulated immature rats at 25 ug. Format: functional, organism-based. The method, boiled down: as §1
For test [4], the system named is MCF7. Briefly: Inhibition of MCF-7 human mammary tumor cell proliferation at 1*10e-8M. The class given is functional. The procedure, abridged:
(§2)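 MCF-7 cells were plated at 5000 cells/mL. […] Cell number was read as colour intensity at 540 nm. Values are means of optical density from four separate cultures, […]. Statistics were one-way ANOVA with Newman-Keuls test.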

For test [5], the target named is T1, Estrogen receptor (Rattus norvegicus). Briefly: In vivo anti-uterotrophic effect in 0.2 ug estradiol benzoate stimulated immature rats at 5 ug. Format: functional, organism-based. The procedure, abridged:
as §1

The target in test [6] is Estrogen receptor (Homo sapiens) (UniProt Q92731+P03372). Put plainly: Inhibition of [3H]estradiol binding to Estrogen receptor of MCF-7 cell lysate […]. Format: cell-based.
The test system of test [7] is MCF7. Briefly: (§3) Inhibition of 1*10e-8M estradiol induced proliferation of MCF-7 human mammary tumor cells. The class given is functional. The method, boiled down: as §2
Test [8] deals with MCF7. Briefly: Inhibition of MCF-7 human mammary tumor cell proliferation at 1*10e-6 M. The class given is functional. The method, boiled down:
as §2

Test [9] concerns MCF7. Put plainly: Inhibition of MCF-7 human mammary tumor cell proliferation. Format: functional. The procedure, abridged: as §2
The target in test [10] is T1, Estrogen receptor (Rattus norvegicus). Briefly: In vivo anti-uterotrophic effect in 0.2 ug estradiol benzoate stimulated immature rats at 20 ug. The class given is functional, organism-based. The method, boiled down:
as §1

The target is the same in test [11]. Briefly: In vivo anti-uterotrophic effect in 0.2 ug estradiol benzoate stimulated immature rats at 10 ug. Format: functional, organism-based. The procedure, abridged:
as §1

The test system of test [12] is MCF7. Briefly: Inhibition of 1*10e-7 M estradiol induced proliferation of MCF-7 human mammary tumor cells at 1*10e-6 M. Format: functional. The procedure, abridged:
as §2

The test system of test [13] is MCF7. Put plainly: Inhibition of MCF-7 human mammary tumor cell proliferation 1*10e-7 M. The class given is functional. The method, boiled down: as §2
Test [14] concerns MCF7. Put plainly: Inhibition of 1*10e-8M estradiol induced proliferation of MCF-7 human mammary tumor cells at 1*10e-7 M. Format: functional. The method, boiled down:
as §2

Test [15] deals with MCF7. Described as §3. Format: functional. The procedure, abridged:
as §2
This is another data set of the same source.

Test [16] concerns the target T1, Estrogen receptor (Rattus norvegicus). Briefly: In vivo uterotrophic effect in estradiol stimulated immature rats. The class given is functional, organism-based. The procedure, abridged: as §1
Test [17] relates to MCF7. Briefly: Inhibition of 1*10e-7 M estradiol induced proliferation of MCF-7 human mammary tumor cells at 1*10e-8M. Format: functional. The method, boiled down: as §2
The test system of test [18] is MCF7. Put plainly: Inhibition of 1*10e-7 M estradiol induced proliferation of MCF-7 human mammary tumor cells at 1*10e-7 M. Format: functional. The method, boiled down: as §2
The subject of test [19] is MCF7. Put plainly: Inhibition of MCF-7 human mammary tumor cell proliferation at 1*10e-7 M. Format: functional. The procedure, abridged:
as §2

For four molecules, Uterine weight, Optical density and relative binding affinity (RBA) results are on record in ChEMBL document CHEMBL1124143, “Nonisomerizable analogues of (Z)- and (E)-4-hydroxytamoxifen. Synthesis and endocrinological properties of substituted diphenylbenzocycloheptenes” (1988).

With `CN(C)CCOc1ccc(C2=C(c3ccccc3)CCCc3ccccc32)cc1`, the Uterine weight in test [1] came to 92; in [2], 77; in [3], 75.

As to `CN(C)CCOc1ccc(C2=C(c3ccccc3)CCCc3cc(O)ccc32)cc1`, the Optical density in test [4] is recorded as 0.126; in test [7], 0.52; in [8], 0.083; in test [9], 0.417; in test [12], 0.068; in test [13], 0.066. Also, the values for the Optical density in test [14] and in test [15] were 0.147 and 0.727, respectively. Besides, the Uterine weight in test [5] stood at 75; in test [10] it was 71; in [11], 72. This molecule also yielded a relative binding affinity (RBA) in test [6] of 1.5.

In test [16], `C[C@]12CC[C@@H]3c4ccc(OC(=O)c5ccccc5)cc4CC[C@H]3[C@@H]1CC[C@@H]2O` displayed a Uterine weight of 108.

For `CN(C)CCOc1ccc2c(c1)CCCC(c1ccccc1)=C2c1ccc(O)cc1`, the Optical density in [4] turned out to be 0.44; in test [8] it was 0.162; in test [17], 0.659; in test [9], 0.337; in test [12], 0.363; in test [15], 0.707. Besides, the Optical density in test [18] is recorded as 0.566; in [19] it was 0.328.
